Results reported in ChEMBL document CHEMBL4130635, “2,4-Diaminoquinazolines as Dual Toll-like Receptor (TLR) 7/8 Modulators for the Treatment of Hepatitis B Virus” (J Med Chem, 2018).
Activity calls are given as the source filed them. The calls are words filed in the database; no cut-off is given here.

How the values were obtained:
Liver [1] = assay: Upregulation of IP-10 mRNA expression levels in C57BL/6J mouse liver at 0.3 mg/kg, po by RT-qPCR analysis (reference value: 1); assay type: functional
Cynomolgus monkey [2] = assay: Induction of ISG response in cynomolgus monkey plasma assessed as upregulation of Oas1b mRNA expression at 30 mg/kg, po after 24 hrs by Fluidigm RT-qPCR analysis (reference value: 1); assay type: functional, Macaca fascicularis
In short: (§1)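 Cynomolgus monkeys, single oral doses of 1, 3, 9 and 30 mg/kg with a planned 2-week wash-out between doses. Systemic ISG (ISG15, Mx1, OAS1) mRNA was measured by Fluidigm RT-qPCR at 1, 2, 4, 8 and 24 h postdose.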

[3] = Intrinsic clearance in cynomolgus monkey liver microsomes assessed per mg protein at 1 uM up to 60 mins; assay type: ADME, Macaca fascicularis, microsome; conditions: read-out: CLH
In short: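 Cynomolgus monkey liver microsomes at 1 mg/mL microsomal protein, incubated at 37 °C with 1 μM test compound. Serial samples taken at intervals up to 60 min and analysed for remaining compound concentration to derive intrinsic clearance, expressed as (μL/min)/mg protein and rounded to the nearest whole number.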

[4] = Inhibition of CYP450 (unknown origin); assay type: ADME; conditions: human
Cynomolgus monkey [5] = assay: Proinflammatory activity in cynomolgus monkey plasma assessed as TNFalpha levels at 9 mg/kg, po after 24 hrs by Luminex assay (reference value: 285 pg/ml); assay type: functional, Macaca fascicularis
[6] = Drug uptake in C57BL/6J mouse liver at 30 mg/kg, po by LC-MS analysis; assay type: ADME, organism-based; conditions: in vivo
In short: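 Healthy C57BL/6 mice, groups of 15, given a single oral dose (0.3, 1, 3, 10 or 30 mg/kg) in 20% HP-β-CD. Blood drawn at 0.5 h. Three mice per group sacrificed at 0.5, 1, 2, 4 or 7 h, and compound in plasma and liver measured by LC−MS. Values rounded to whole numbers.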

Liver [7] = assay: Proinflammatory activity in C57BL/6J mouse liver assessed as CXCL-1 levels at 1 mg/kg, po by multiplex assay (reference value: 25 pg/g); assay type: functional
Cynomolgus monkey [8] = assay: Induction of ISG response in cynomolgus monkey plasma assessed as upregulation of Isg15 mRNA expression at 30 mg/kg, po after 24 hrs by Fluidigm RT-qPCR analysis (reference value: 1); assay type: functional, Macaca fascicularis; in short: as §1
[9] = biological target: T1, TLR7 and TLR8 (Homo sapiens) (UniProt Q9NYK1+Q9NR97); assay: Agonist activity at TLR7/8 in human PBMCs co-cultured with primary human hepatocytes infected with HBV genotype C for 12 days assessed as increase in MCP1 levels up to 5 uM measured after 42 days
Plasma [10] = assay: Proinflammatory activity in C57BL/6J mouse plasma assessed as TNFalpha levels at 3 mg/kg, po by multiplex assay (reference value: 70 pg/ml); assay type: functional
Plasma [11] = assay: Proinflammatory activity in C57BL/6J mouse plasma assessed as IL-6 levels at 3 mg/kg, po by multiplex assay (reference value: 505 pg/ml); assay type: functional
[12] = biological target: T1, TLR7 and TLR8 (Homo sapiens); assay: Agonist activity at TLR7/8 in human PBMCs assessed as reduction in extracellular viral load in human hepatocytes infected with HBV genotype C for 12 days followed by exposure to conditioned supernatant from up to 5 uM compound treated PBMCs measured after 42 days; assay type: cell-based
Cynomolgus monkey [13] = assay: Toxicity in cynomolgus monkey assessed as induction of clinical pathology changes up to 30 mg/kg, po; assay type: organism-based, Macaca fascicularis; conditions: in vivo
[14] = biological target: T1, TLR7 and TLR8 (Homo sapiens); assay: Agonist activity at TLR7/8 in human PBMCs co-cultured with primary human hepatocytes infected with HBV genotype C for 12 days assessed as increase in IL-6 levels up to 5 uM measured after 42 days
Cytochrome P450 3A4 = Cytochrome P450 3A4 (Homo sapiens, UniProt P08684); assay: Induction of CYP3A4 (unknown origin); assay type: ADME
Sequence of Cytochrome P450 3A4 (P08684 whole entry): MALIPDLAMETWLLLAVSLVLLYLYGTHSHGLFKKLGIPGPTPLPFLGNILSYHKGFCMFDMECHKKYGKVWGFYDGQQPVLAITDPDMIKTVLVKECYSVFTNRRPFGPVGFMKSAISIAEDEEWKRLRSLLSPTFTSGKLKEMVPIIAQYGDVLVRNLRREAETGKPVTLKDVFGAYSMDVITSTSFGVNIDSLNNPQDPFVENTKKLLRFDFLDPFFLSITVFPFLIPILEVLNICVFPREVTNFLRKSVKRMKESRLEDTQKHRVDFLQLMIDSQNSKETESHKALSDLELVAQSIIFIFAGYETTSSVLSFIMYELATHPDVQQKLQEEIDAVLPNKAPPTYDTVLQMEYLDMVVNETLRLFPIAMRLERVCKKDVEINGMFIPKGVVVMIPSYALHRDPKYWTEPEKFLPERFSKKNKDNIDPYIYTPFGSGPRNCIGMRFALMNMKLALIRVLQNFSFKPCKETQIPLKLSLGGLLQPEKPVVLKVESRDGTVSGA

Plasma [15] = assay: Induction of IFNalpha levels in C57BL/6J mouse plasma at 30 mg/kg, po by ELISA; assay type: functional
Plasma [16] = assay: Proinflammatory activity in C57BL/6J mouse plasma assessed as TNFalpha levels at 30 mg/kg, po by multiplex assay (reference value: 70 pg/ml); assay type: functional
Liver [17] = assay: Proinflammatory activity in C57BL/6J mouse liver assessed as CXCL-1 levels at 3 mg/kg, po by multiplex assay (reference value: 25 pg/g); assay type: functional
Mus musculus = assay: Toxicity in C57BL/6J mouse assessed as change in body temperature at 1 to 30 mg/kg, po; assay type: organism-based; conditions: in vivo
Plasma [18] = assay: Effect on cytokine profile in C57BL/6J mouse plasma assessed as IFNgamma levels at 30 mg/kg, po by multiplex assay; assay type: functional
In short: (§2)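 Single oral gavage in 20% HP-β-CD to healthy C57BL/6 mice, groups of 15 at 0.3, 1, 3, 10 or 30 mg/kg. Three mice per group sacrificed at 0.5, 1, 2, 4 or 7 h. Plasma and liver cytokines by multiplex, maximum level reported, rounded to nearest multiple of 5.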

Liver [19] = assay: Proinflammatory activity in C57BL/6J mouse liver assessed as IL-1beta levels at 30 mg/kg, po by multiplex assay; assay type: functional
Plasma [20] = assay: Effect on cytokine profile in C57BL/6J mouse plasma assessed as IL-12p70 levels at 30 mg/kg, po by multiplex assay (reference value: 560 pg/ml); assay type: functional; in short: as §2
[21] = Ratio of drug level in Sprague-Dawley rat liver to plasma at 10 mg/kg, po
[22] = Plasma concentration in C57BL/6J mouse at 30 mg/kg, po by LC-MS analysis; assay type: ADME, organism-based; conditions: in vivo
Liver [23] = assay: Proinflammatory activity in C57BL/6J mouse liver assessed as IL-6 levels at 10 mg/kg, po by multiplex assay (reference value: 10 pg/g); assay type: functional
Cynomolgus monkey [24] = assay: Activation of monocytes in cynomolgus monkey plasma assessed as upregulation of IL1Ra levels at 9 mg/kg, po after 24 hrs by Luminex assay (reference value: 320 pg/ml); assay type: functional, Macaca fascicularis
[25] = biological target: Voltage-gated inwardly rectifying potassium channel KCNH2 (Homo sapiens, UniProt Q12809); assay: Inhibition of radioligand binding to human ERG expressed in HEK293 cell membranes by scintillation counting method
Sequence of Voltage-gated inwardly rectifying potassium channel KCNH2 (Q12809 whole entry): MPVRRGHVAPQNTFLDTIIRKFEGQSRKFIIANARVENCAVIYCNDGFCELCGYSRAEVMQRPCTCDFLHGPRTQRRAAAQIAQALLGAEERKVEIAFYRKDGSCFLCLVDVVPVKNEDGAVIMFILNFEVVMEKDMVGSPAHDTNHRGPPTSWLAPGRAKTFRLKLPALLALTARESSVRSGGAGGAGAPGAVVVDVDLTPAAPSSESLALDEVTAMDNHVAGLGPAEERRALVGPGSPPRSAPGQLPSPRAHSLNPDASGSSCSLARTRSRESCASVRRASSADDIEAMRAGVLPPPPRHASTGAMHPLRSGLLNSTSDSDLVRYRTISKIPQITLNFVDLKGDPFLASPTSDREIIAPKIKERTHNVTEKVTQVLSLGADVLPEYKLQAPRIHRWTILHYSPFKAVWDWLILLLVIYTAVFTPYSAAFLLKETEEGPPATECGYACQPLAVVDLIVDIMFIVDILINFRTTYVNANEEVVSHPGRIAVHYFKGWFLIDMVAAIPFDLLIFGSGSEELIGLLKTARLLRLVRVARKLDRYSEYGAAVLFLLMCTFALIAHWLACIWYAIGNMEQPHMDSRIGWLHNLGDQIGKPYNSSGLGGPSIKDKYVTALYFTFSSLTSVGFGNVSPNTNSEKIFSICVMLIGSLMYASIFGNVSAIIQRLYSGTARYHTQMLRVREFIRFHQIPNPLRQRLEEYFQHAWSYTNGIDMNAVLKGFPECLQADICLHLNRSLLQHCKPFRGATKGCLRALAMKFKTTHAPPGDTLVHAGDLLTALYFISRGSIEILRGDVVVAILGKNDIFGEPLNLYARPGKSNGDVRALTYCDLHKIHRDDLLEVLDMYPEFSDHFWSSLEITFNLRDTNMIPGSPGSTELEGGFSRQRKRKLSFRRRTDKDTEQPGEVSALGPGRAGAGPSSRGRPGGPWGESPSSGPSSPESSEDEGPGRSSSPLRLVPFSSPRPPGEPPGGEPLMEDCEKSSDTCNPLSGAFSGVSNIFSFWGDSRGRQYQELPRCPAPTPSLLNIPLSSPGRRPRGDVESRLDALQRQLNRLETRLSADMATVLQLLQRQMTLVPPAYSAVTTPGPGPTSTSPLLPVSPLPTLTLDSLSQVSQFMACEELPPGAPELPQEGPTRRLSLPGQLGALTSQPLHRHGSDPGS

Cynomolgus monkey [26] = assay: Proinflammatory activity in cynomolgus monkey plasma assessed as TNFalpha levels at 30 mg/kg, po after 24 hrs by Luminex assay (reference value: 285 pg/ml); assay type: functional, Macaca fascicularis
Cynomolgus monkey [27] = assay: Proinflammatory activity in cynomolgus monkey plasma assessed as IL-6 levels at 30 mg/kg, po after 24 hrs by Luminex assay (reference value: 80 pg/ml); assay type: functional, Macaca fascicularis
Liver [28] = assay: Effect on cytokine profile in C57BL/6J mouse liver assessed as IFNgamma levels at 3 mg/kg, po by multiplex assay; assay type: functional; in short: as §2
Cynomolgus monkey [29] = assay: Induction of ISG response in cynomolgus monkey plasma assessed as upregulation of Oas1b mRNA expression at 3 mg/kg, po after 24 hrs by Fluidigm RT-qPCR analysis (reference value: 1); assay type: functional, Macaca fascicularis; in short: as §1

CCC[C@@H](CCO)Nc1nc(N)nc2c(F)cccc12
fold change (FC) (Liver [1]): 35 | fold change (FC) (Cynomolgus monkey [2]): 235 | microsomal CLint at 1 µM [3]: 16 µL/min/mg | inhibition (INH) [4]: Not Active | Activity (Cynomolgus monkey [5]): 350 pg/mL | Drug uptake [6]: 462 ng/g | Activity (Liver [7]): 6755 pg/g | fold change (FC) (Cynomolgus monkey [8]): 285 | Activity [9]: Active | Activity (Plasma [10]): 1665 pg/mL | Activity (Plasma [11]): 4970 pg/mL | Activity [12]: Active | Activity (Cynomolgus monkey [13]): Non-Toxic | Activity [14]: Active | Activity (Cytochrome P450 3A4): Not Active | Activity (Plasma [15]): 1930 pg/mL | Activity (Plasma [16]): >10000 pg/mL | Activity (Liver [17]): 35575 pg/g | Activity (Mus musculus): Non-Toxic | Activity (Plasma [18]): 1010 pg/mL | Activity (Liver [19]): 56615 pg/g | Activity (Plasma [20]): 820 pg/mL | Kp [21]: 16 | Cp [22]: 35.7 ng/mL | Activity (Liver [23]): 3450 pg/g | Activity (Cynomolgus monkey [24]): 2455 pg/mL | IC50 [25]: > 10 µM | Activity (Cynomolgus monkey [26]): 2990 pg/mL | Activity (Cynomolgus monkey [27]): 5285 pg/mL | Activity (Liver [28]): 150 pg/g | fold change (FC) (Cynomolgus monkey [29]): 265
